Results reported in PubChem BioAssay AID651999 (Sanford-Burnham Center for Chemical Genomics, 2013).
The whole screen tested about 360,000 compounds, of which about 1,400 (0.39%) were called active.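 The calls were made as follows: active = pattern-corrected inhibition above about 35%, with an unprinted fluorescence ratio check between 0.5 and 1.5 (limit read from the data, passing the limit was not always enough); inactive = the rest.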 The entries come from a sample that favours actives as a whole.

What follows are compounds tested against COP9 signalosome complex subunit 5 (Homo sapiens) (UniProt Q92905) (assay: inhibitors of CSN-mediated cullin deneddylation, primary screen, biochemical, fluorescence polarization, uHTS (AID 651999;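 also: 0% = enzyme with substrate and 100% = substrate without enzyme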)). Conditions: Purified CSN, SCF-Nedd8-OG deneddylation, at 12.5 µM, hits give high values.
Chain of COP9 signalosome complex subunit 5 (Homo sapiens) (Q92905 whole entry, looked up, one chain of several): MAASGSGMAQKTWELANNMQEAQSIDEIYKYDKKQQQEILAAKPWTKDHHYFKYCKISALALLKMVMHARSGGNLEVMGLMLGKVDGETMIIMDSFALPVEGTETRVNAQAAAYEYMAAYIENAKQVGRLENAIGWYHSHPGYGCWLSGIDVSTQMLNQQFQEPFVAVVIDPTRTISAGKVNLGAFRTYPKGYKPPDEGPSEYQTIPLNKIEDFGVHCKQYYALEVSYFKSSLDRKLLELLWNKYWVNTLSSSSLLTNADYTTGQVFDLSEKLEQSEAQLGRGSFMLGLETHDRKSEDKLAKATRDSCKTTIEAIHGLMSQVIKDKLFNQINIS
How it was run: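 Assay system: Purified human Csn5 enzyme expressed in HEK293T cells | Amount: Enzyme 0.24 nM | Measured by: Fluorescence polarization readout | Medium: Tris/NaCl/DTT buffer, pH 7.5 | Compound dosing: One concentration, 12.5 µM, 0.25% DMSO | Times: 90 min incubation of compound, enzyme and substrate at room temperature | Control set: no-enzyme wells high, enzyme-with-substrate wells low | Read-out: % inhibition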

Structure (SMILES) | inhibition
Cc1ccc(NC(=O)CN(C)S(=O)(=O)c2cnc[nH]2)cc1C | -2.5% (inactive)
CCOc1c(Br)cc(/C=C2\C(=O)N(CCC#N)N=C2C)cc1OC | 2.79% (inactive)
C/C(=N\NC(N)=S)c1cccnc1 | -5.1% (inactive)
Cc1cccc(C)c1NC(=O)C1CCCN1C(=O)OC(C)(C)C (stereo unspecified) | 1.38% (inactive)
COc1ccccc1N1CCN(C(=O)C(=O)N/N=C/c2ccccc2F)CC1 | -1.85% (inactive)
CC/C(Cc1ccccc1)=N/NC(=O)CCn1nnc2ccccc21 | 1.26% (inactive)
COc1cccc(CN(C)CC(=O)Nc2sc3c(c2C#N)CCC3)c1 | 4.05% (inactive)
COc1ccc(C2COC(=O)C2=N)c(NC(=O)c2ccccc2)c1 (stereo unspecified) | -4.82% (inactive)
CCC(C)[C@@H](C(=O)N1CCNCC1)n1cc(CCCCN)nn1 (stereo partly specified) | -2.15% (inactive)
Cc1c(CNCCc2ccccc2)c(C(=O)O)c(C)n1-c1ccccc1 | -2.52% (inactive)
O=C(Nc1ccc(Br)cc1)c1cc(S(=O)(=O)Nc2ccccn2)ccc1Cl | -4.77% (inactive)
CCc1ccc(CNC(=O)CCc2nc(-c3cccs3)no2)cc1 | 90.8% (active)
CCOC(=O)c1cc(NC(=O)c2ccc(Cl)cc2)c(=O)oc1-c1ccccc1 | -2.25% (inactive)
CCOC(=O)CN(C)S(=O)(=O)c1ccc(-c2cc(C(=O)OC)sc2C(F)(F)F)cc1 | 1.34% (inactive)
Cc1c(C(=O)NCCN2C(=O)S/C(=C\c3cccs3)C2=O)cccc1[N+](=O)[O-] | -3.22% (inactive)
CC1CC(C)CN(C(=O)CCNC(=O)Cn2cnc3ccccc3c2=O)C1 (stereo unspecified) | -0.46% (inactive)
CC(Oc1ccccc1)C(=O)Nc1oc(-c2ccco2)c(-c2ccco2)c1C#N (stereo unspecified) | 38.5% (active)
O=C(CCN1C(=O)c2ccncc2C1=O)Nc1ccc2c(c1)OCCO2 | 5.06% (inactive)
Cc1ccc(NC(=O)COc2ccc(/C=N\NC(=O)c3cccnc3)cc2)cc1C | 158% (active)
COc1ccc(C(C(=O)NC2CCCC2)N(CCCO)C(=O)Cn2nnc(-c3ccc(C)o3)n2)cc1 (stereo unspecified) | -1.83% (inactive)
O=C(O)CC/C(=N\NC(=O)c1ccc(F)cc1)c1ccc(Br)cc1 | 51.7% (active)
NC(=S)c1ccc(C(N)=S)o1 | 2.12% (inactive)
COCc1cc(C)nc(Nc2cc(C)ccc2C)c1C#N | 2.37% (inactive)
O=C(CC1Oc2ccccc2NC1=O)NCCCN1CCN(Cc2ccccc2)CC1 (stereo unspecified) | -8.5% (inactive)
COc1ccc(NS(=O)(=O)c2ccc(C)c(C(=O)NCC(c3cccs3)N3CCOCC3)c2)cc1 (stereo unspecified) | 1.17% (inactive)
CCC(CC)C(=O)Nc1cccc(C(=O)N2CCCC2)c1 | 2.19% (inactive)

Structure (SMILES) | inhibition
CCOc1ccc(-n2c(SCC(=O)Nc3ccc(OC)cc3)nc3sc4c(c3c2=O)CCN(C)C4)cc1 | 102% (active)
C#CCOCCOCCOCCNc1nc(N2CCN(C(=O)CCCCCCCCCCNC(=O)Cn3cc(CCCCCN)nn3)CC2)nc(N2CCN(C(=O)CCCCCCCCCCNC(=O)[C@H](CO)n3cc(CCCSC)nn3)CC2)n1 | 89% (active)
CCN(CC)C(=O)CSc1nnc(-c2ccc(S(=O)(=O)NCc3ccccc3Cl)cc2)o1 | -2.99% (inactive)
O=C(N/N=C/c1ccc(Cl)cc1)c1nc2ccc([N+](=O)[O-])cc2c(=O)[nH]1 | 56.7% (active)
Cc1ccc(-c2nc3c(C)cc(Br)cn3c2Cc2ccccc2)cc1 | -3.35% (inactive)
COC(=O)c1ccc(CN2CCN(CCCc3ccccc3)C(CCO)C2)cc1 (stereo unspecified) | -2.91% (inactive)
COc1ccccc1NC(=O)CCSc1nnc(-c2ccc(O)cc2)o1 | -8.49% (inactive)
CSCc1ccc(C(=O)Nc2cc(C)cc(C)c2)cc1 | -3.14% (inactive)
Cc1ccc(N=C2NC(=O)/C(=C/C=C/c3ccco3)S2)cc1C | 51.9% (active)
COC(=O)N/N=C/c1c[n+]([O-])c2ccccc2[n+]1[O-] | -7.07% (inactive)
CCN(/N=C/c1ccc(N(C)C)cc1)c1nc2ccccc2[nH]1 | -1.85% (inactive)
O=C(O)c1ccccc1NC(=S)NC(NC(=O)c1ccccc1[N+](=O)[O-])C(Cl)(Cl)Cl (stereo unspecified) | 0.72% (inactive)
O=C(Nc1ccncc1)c1cc(-c2ccccn2)nc2ccc(Br)cc12 | 51.3% (active)
COc1ccc(Nc2cc(Sc3ccc(OC)cc3)ncn2)cc1 | -0.7% (inactive)
Fc1ccc(-n2c(Cc3ccccc3)nnc2SCc2nc(-c3ccc(Cl)cc3)no2)cc1 | 5.36% (inactive)
Cc1cc(C)c(S(=O)(=O)NCC(c2ccc3c(c2)OCO3)N2CCOCC2)c(C)c1 (stereo unspecified) | 4.99% (inactive)
O=C(Nc1ccc(C2CC2(Cl)Cl)cc1)c1cccc([N+](=O)[O-])c1 (stereo unspecified) | -0.73% (inactive)
CCc1ccccc1OCC(=O)Nc1ccc2c(c1)OCCO2 | 1.42% (inactive)
CC(=O)c1cc(NC(=O)c2ccccc2)c(=O)oc1/C=C/N(C)C | 55.4% (active)
Cc1ccc(NC(=O)COc2ccc(-n3ccnc3)cc2)cc1Cl | 0% (inactive)
O=C(CCN1C(=O)c2ccccc2C1=O)NNC(=O)c1ccc(Cl)cc1Cl | -5.29% (inactive)
CCc1nc2c(=O)[nH]cnc2o1 | -0.47% (inactive)
Cc1cc2nc(-c3ccc(Cl)cc3)c(Cc3cccc(F)c3)n2c(C)c1Br | 3.52% (inactive)
COc1cccc(/C=N/NC(=O)c2[nH]nc3c2CCc2ccccc2-3)c1O | 67% (active)
COc1ccc(NC(=O)CSc2nnc(Cc3ccccc3)c(=O)n2N)cc1 | 2.76% (inactive)
